ChEMBL document CHEMBL3352187, “Design, synthesis and molecular docking study of novel quinoxalin-2(1H)-ones as anti-tumor active agents with inhibition of tyrosine kinase receptor and studying their cyclooxygenase-2 activity” (Eur J Med Chem, 2014)

Columns and labels:
HepG2 [1] = assay: Cytotoxicity against human HepG2 cells after 48 hrs by sulforhodamine B assay; type: functional, cell-based; conditions: HepG2, 48 h
Outline: (§1)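 Cells seeded at 10^4 per well, left 24 h to attach, then exposed to 0, 12.5, 25, 50 […] as printed, triplicate wells per dose, 48 h at 37 °C, 5% CO2. Fixed, stained with sulforhodamine B, excess dye removed with acetic acid, bound dye taken up in Tris EDTA and read on an ELISA reader. IC50 from survival curve of surviving fraction against concentration.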

MCF7 [2] = assay: Cytotoxicity against human MCF7 cells after 48 hrs by sulforhodamine B assay; type: functional, cell-based; conditions: MCF7, 48 h; outline: as §1
HepG2 [3] = assay: Inhibition of protein tyrosine kinase in human HepG2 cells assessed as change in TRK level at cytotoxic IC50 level incubated for 24 hrs by ELISA method; type: cell-based; set-up: scale not given: the % may be the effect or the level left
Outline: (§2)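 Cells kept in DMEM with 10% heat-inactivated fetal calf serum plus penicillin/streptomycin at 37 °C, 5% CO2. […] Cells homogenized in saline. TRK measured by double-antibody sandwich ELISA, OD 450 nm, read against a standard curve in triplicate. Percent inhibition relative to DMSO-treated control cells.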

MCF7 [4] = assay: Inhibition of protein tyrosine kinase in human MCF7 cells assessed as change in TRK level at cytotoxic IC50 level incubated for 24 hrs by ELISA method; type: cell-based; set-up: scale not given: the % may be the effect or the level left; outline: as §2
[5] = target: T1, Prostaglandin G/H synthase 1 (Ovis aries, UniProt P05979); assay: Inhibition of ovine COX1 assessed as reduction in PGH2 production using arachidonic acid substrate by enzyme immunoassay
T1 sequence (P05979 whole entry): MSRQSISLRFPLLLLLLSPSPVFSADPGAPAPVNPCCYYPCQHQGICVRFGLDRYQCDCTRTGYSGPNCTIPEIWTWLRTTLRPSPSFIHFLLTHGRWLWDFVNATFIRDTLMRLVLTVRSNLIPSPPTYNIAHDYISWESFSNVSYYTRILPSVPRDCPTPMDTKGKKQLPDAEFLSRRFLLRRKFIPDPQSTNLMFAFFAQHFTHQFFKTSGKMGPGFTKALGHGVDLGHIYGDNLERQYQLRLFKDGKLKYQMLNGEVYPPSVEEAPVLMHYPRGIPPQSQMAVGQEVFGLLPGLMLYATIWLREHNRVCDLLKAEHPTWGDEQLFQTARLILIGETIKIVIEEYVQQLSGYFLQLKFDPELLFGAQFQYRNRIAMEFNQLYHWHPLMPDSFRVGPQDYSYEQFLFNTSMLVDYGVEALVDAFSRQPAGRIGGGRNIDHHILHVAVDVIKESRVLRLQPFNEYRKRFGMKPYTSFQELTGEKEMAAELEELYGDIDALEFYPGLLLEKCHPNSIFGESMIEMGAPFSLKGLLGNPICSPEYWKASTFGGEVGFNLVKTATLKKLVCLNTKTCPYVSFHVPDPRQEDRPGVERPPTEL
Outline: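 Ovine COX-1 with heme in 0.1 M Tris-HCl pH 8.0 containing 5 mM EDTA and 2 mM phenol. Test compound given at […] final, from DMSO stock. Preincubated 5 min at 37 °C, then arachidonic acid added; stopped with 1 M HCl after 2 min. PGH2 reduced to PGF2a by stannous chloride, measured by competitive EIA at 410 nm. IC50 from concentration-inhibition curve, duplicate determinations.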

| SMILES | IC50 [5] | IC50 (HepG2 [1]) | IC50 (MCF7 [2]) | Activity (HepG2 [3]) | Activity (MCF7 [4]) |
| --- | --- | --- | --- | --- | --- |
| Cc1nn(-c2ccccc2)c(N(C)C)c1/C=N/Nc1nc2ccccc2nc1O | > 50 µM | 31.5 µM | 18 µM | 73% | 62% |
| Cc1nn(-c2ccc([N+](=O)[O-])cc2)c(Cl)c1/C=N/Nc1nc2ccccc2[nH]c1=O | – | 34.2 µM | 20.7 µM | 39% | 40% |
| Cc1nn(-c2ccccc2)c(OC2CCCC2)c1/C=N/Nc1nc2ccccc2nc1O | > 50 µM | 36.5 µM | 31.5 µM | 40% | 16.5% |
| Cc1nn(-c2ccccc2)c(N2CCN(S(=O)(=O)c3ccccc3[N+](=O)[O-])CC2)c1/C=N/Nc1nc2ccccc2nc1O | – | 32.2 µM | 14.3 µM | 13% | 37% |
| Cc1nn(-c2ccccc2)c(SCC(=O)O)c1/C=N/Nc1nc2ccccc2nc1O | – | 40.6 µM | 33.6 µM | 22% | 4% |
| Cc1nn(-c2ccccc2)c(Cl)c1/C=N/Nc1nc2ccccc2[nH]c1=O | > 50 µM | 19.6 µM | 25.2 µM | 79% | 34% |
| CC(=O)N1CCN(c2c(/C=N/Nc3nc4ccccc4nc3O)c(C)nn2-c2ccccc2)CC1 | > 50 µM | 11 µM | 18 µM | 80% | – |
| Cc1nn(-c2ccccc2)c(SCCO)c1/C=N/Nc1nc2ccccc2nc1O | – | 23.4 µM | 11.3 µM | 78% | 82% |
| Cc1nn(-c2ccccc2)c(N2CCN(S(=O)(=O)c3ccccc3)CC2)c1/C=N/Nc1nc2ccccc2nc1O | – | 28.1 µM | 26.2 µM | 19% | 12% |

Now from value to compound, other results behind:

| IC50 [5] | SMILES | IC50 (HepG2 [1]) | IC50 (MCF7 [2]) | Activity (HepG2 [3]) | Activity (MCF7 [4]) |
| --- | --- | --- | --- | --- | --- |
| > 50 µM | Cc1nn(-c2ccccc2)c(N2CCOCC2)c1/C=N/Nc1nc2ccccc2nc1O | 11 µM | 9.28 µM | 84% | 85% |
| > 50 µM | Cc1nn(-c2ccccc2)c(N2CCN(C)CC2)c1/C=N/Nc1nc2ccccc2nc1O | 11.4 µM | 10 µM | 83% | 83% |
| > 50 µM | Cc1nn(-c2ccccc2)c(N2CCNCC2)c1/C=N/Nc1nc2ccccc2nc1O | 38.1 µM | 16.3 µM | 20% | 66% |
| > 50 µM | Cc1nn(-c2ccccc2)c(N2CCCCC2)c1/C=N/Nc1nc2ccccc2nc1O | 18.1 µM | 12.8 µM | 75% | 74% |
